Data as given in ChEMBL document CHEMBL2062487, “Design, synthesis and evaluation of clinafloxacin triazole hybrids as a new type of antibacterial and antifungal agents” (2012).
In brackets after ≈: the same amount, converted by molar mass.

Columns and labels:
Staphylococcus aureus [1] = assay: Antibacterial activity against methicillin-resistant Staphylococcus aureus N 315 by two fold broth dilution method; assay type: functional; conditions: N315
How it was run: (§1)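 Twofold broth dilution in 96-well microtest plates following NCCLS guidance. Endpoint is the MIC (µg/mL), the lowest concentration that inhibits growth. Clinafloxacin, chloramphenicol and fluconazole served as positive controls.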

Staphylococcus aureus [2] = assay: Antibacterial activity against Staphylococcus aureus ATCC […] by two fold broth dilution method; assay type: functional
How it was run: (§2)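 MIC was determined by twofold broth dilution in microplates, following NCCLS recommendations. Clinafloxacin, chloramphenicol and fluconazole served as positive controls. Values are given in μg/mL.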

Bacillus subtilis = assay: Antibacterial activity against Bacillus subtilis ATCC 6633 by two fold broth dilution method; assay type: functional; how it was run: as §2
Micrococcus luteus [3] = assay: Antibacterial activity against Micrococcus luteus ATCC 4698 by two fold broth dilution method; assay type: functional; conditions: NCTC 2665; how it was run: as §2
Escherichia coli = assay: Antibacterial activity against Escherichia coli JM109 by two fold broth dilution method; assay type: functional; how it was run: as §2
Shigella dysenteriae = assay: Antibacterial activity against Shigella dysenteriae by two fold broth dilution method; assay type: functional; how it was run: as §1
Pseudomonas aeruginosa = assay: Antibacterial activity against Pseudomonas aeruginosa by two fold broth dilution method; assay type: functional; how it was run: as §2
[4] = Antibacterial activity against Bacillus proteus by two fold broth dilution method; assay type: functional; how it was run: as §2
Candida albicans = assay: Antifungal activity against Candida albicans ATCC 76615 by two fold broth dilution method; assay type: functional; how it was run: as §2
Candida = assay: Antifungal activity against Candida mycoderma by two fold broth dilution method; assay type: functional; how it was run: as §2
Micrococcus luteus [5] = assay: Ratio of chloramphenicol MIC to compound MIC for Micrococcus luteus ATCC 4698; assay type: functional, NCTC 2665

Row | SMILES | MIC (Staphylococcus aureus [1]) | MIC (Staphylococcus aureus [2]) | MIC (Bacillus subtilis) | MIC (Micrococcus luteus [3]) | MIC (Escherichia coli) | MIC (Shigella dysenteriae) | MIC (Pseudomonas aeruginosa) | MIC [4] | MIC (Candida albicans) | MIC (Candida) | Ratio (Micrococcus luteus [5])
1 | Cc1ccc(C(=O)Cn2cncn2)cc1 | > 512 µg/mL | > 512 µg/mL | 256 µg/mL (≈ 1270 µM) | > 512 µg/mL | 32 µg/mL (≈ 159 µM) | > 512 µg/mL | 32 µg/mL (≈ 159 µM) | > 512 µg/mL | > 512 µg/mL | > 512 µg/mL | 
2 | O=C(Cn1cncn1)c1ccc(Cl)cc1 | 512 µg/mL (≈ 2310 µM) | 512 µg/mL (≈ 2310 µM) | > 512 µg/mL | > 512 µg/mL | > 512 µg/mL | 512 µg/mL (≈ 2310 µM) | 512 µg/mL (≈ 2310 µM) | 512 µg/mL (≈ 2310 µM) | 512 µg/mL (≈ 2310 µM) | > 512 µg/mL | 
3 | O=C(Cn1cncn1)c1ccc(F)cc1 | > 512 µg/mL | > 512 µg/mL | > 512 µg/mL | > 512 µg/mL | > 512 µg/mL | > 512 µg/mL | 512 µg/mL (≈ 2500 µM) | > 512 µg/mL | > 512 µg/mL | > 512 µg/mL | 
4 | O=C(Cn1cncn1)c1ccc(Cl)c(Cl)c1 | > 512 µg/mL | 256 µg/mL (≈ 1000 µM) | 512 µg/mL (≈ 2000 µM) | 512 µg/mL (≈ 2000 µM) | 32 µg/mL (≈ 125 µM) | 512 µg/mL (≈ 2000 µM) | 128 µg/mL (≈ 500 µM) | 256 µg/mL (≈ 1000 µM) | > 512 µg/mL | 512 µg/mL (≈ 2000 µM) | 
5 | O=C(Cn1cncn1)c1ccc(F)c(F)c1 | > 512 µg/mL | > 512 µg/mL | 512 µg/mL (≈ 2290 µM) | 512 µg/mL (≈ 2290 µM) | 64 µg/mL (≈ 287 µM) | 512 µg/mL (≈ 2290 µM) | 256 µg/mL (≈ 1150 µM) | > 512 µg/mL | > 512 µg/mL | 512 µg/mL (≈ 2290 µM) | 
6 | O=C(Cn1cncn1)c1ccc(Cl)cc1Cl | > 512 µg/mL | > 512 µg/mL | 512 µg/mL (≈ 2000 µM) | > 512 µg/mL | 128 µg/mL (≈ 500 µM) | 512 µg/mL (≈ 2000 µM) | 256 µg/mL (≈ 1000 µM) | 512 µg/mL (≈ 2000 µM) | 512 µg/mL (≈ 2000 µM) | > 512 µg/mL | 
7 | O=C(Cn1cncn1)c1ccc(F)cc1F | > 512 µg/mL | 512 µg/mL (≈ 2290 µM) | 512 µg/mL (≈ 2290 µM) | 512 µg/mL (≈ 2290 µM) | 32 µg/mL (≈ 143 µM) | 512 µg/mL (≈ 2290 µM) | 256 µg/mL (≈ 1150 µM) | 512 µg/mL (≈ 2290 µM) | 512 µg/mL (≈ 2290 µM) | > 512 µg/mL | 
8 | Fc1ccc(C2(Cn3cncn3)CO2)c(F)c1 (racemic) | 128 µg/mL (≈ 540 µM) | 256 µg/mL (≈ 1080 µM) | 16 µg/mL (≈ 67.5 µM) | 32 µg/mL (≈ 135 µM) | 32 µg/mL (≈ 135 µM) | 32 µg/mL (≈ 135 µM) | 16 µg/mL (≈ 67.5 µM) | 32 µg/mL (≈ 135 µM) | 64 µg/mL (≈ 270 µM) | 8 µg/mL (≈ 33.7 µM) | 
9 | Cc1ccc(C2(Cn3cncn3)CO2)cc1 (racemic) | 512 µg/mL (≈ 2380 µM) | 256 µg/mL (≈ 1190 µM) | 8 µg/mL (≈ 37.2 µM) | 1 µg/mL (≈ 4.65 µM) | 256 µg/mL (≈ 1190 µM) | 256 µg/mL (≈ 1190 µM) | 256 µg/mL (≈ 1190 µM) | 256 µg/mL (≈ 1190 µM) | 256 µg/mL (≈ 1190 µM) | 1 µg/mL (≈ 4.65 µM) | 8
10 | Clc1ccc(C2(Cn3cncn3)CO2)cc1 (racemic) | 256 µg/mL (≈ 1090 µM) | 64 µg/mL (≈ 272 µM) | 16 µg/mL (≈ 67.9 µM) | 32 µg/mL (≈ 136 µM) | 32 µg/mL (≈ 136 µM) | 32 µg/mL (≈ 136 µM) | 32 µg/mL (≈ 136 µM) | 16 µg/mL (≈ 67.9 µM) | 32 µg/mL (≈ 136 µM) | 32 µg/mL (≈ 136 µM) | 
11 | Fc1ccc(C2(Cn3cncn3)CO2)cc1 (racemic) | 128 µg/mL (≈ 584 µM) | 256 µg/mL (≈ 1170 µM) | 8 µg/mL (≈ 36.5 µM) | 8 µg/mL (≈ 36.5 µM) | 128 µg/mL (≈ 584 µM) | 64 µg/mL (≈ 292 µM) | 128 µg/mL (≈ 584 µM) | 128 µg/mL (≈ 584 µM) | 64 µg/mL (≈ 292 µM) | 8 µg/mL (≈ 36.5 µM) | 
12 | Clc1ccc(C2(Cn3cncn3)CO2)cc1Cl (racemic) | 256 µg/mL (≈ 948 µM) | 128 µg/mL (≈ 474 µM) | 16 µg/mL (≈ 59.2 µM) | 16 µg/mL (≈ 59.2 µM) | 128 µg/mL (≈ 474 µM) | 64 µg/mL (≈ 237 µM) | 128 µg/mL (≈ 474 µM) | 32 µg/mL (≈ 118 µM) | 64 µg/mL (≈ 237 µM) | 16 µg/mL (≈ 59.2 µM) | 
